These results are taken from ChEMBL document CHEMBL1138208, “Discovery of N-[(1S,2S)-3-(4-Chlorophenyl)-2- (3-cyanophenyl)-1-methylpropyl]-2-methyl-2- {[5-(trifluoromethyl)pyridin-2-yl]oxy}propanamide (MK-0364), a novel, acyclic cannabinoid-1 receptor inverse agonist for the treatment of obesity” (J Med Chem, 2006).

Data set [1] can be described thus: Bioavailability in Sprague-Dawley rat at 1 mg/kg, iv and 2 mg/kg, po. The class given is ADME, organism-based. The settings on record: in vivo.
Data set [2] is described as follows: Drug level in Sprague-Dawley rat brain at 1 mg/kg, iv after 1 hr. The class given is ADME, organism-based. The settings on record: read-out: Drug uptake. More on the design: dose 1 mg/kg, route intravenous.
The nature of data set [3]: Drug level in Sprague-Dawley rat plasma at 1 mg/kg, iv after 1 hr. The class given is ADME, organism-based. More on the design: dose 1 mg/kg, route intravenous. The following applies: read-out: Drug uptake.
Data set [4] is described as follows: Bioavailability in dog at 0.2 mg/kg, iv and 0.4 mg/kg, po. The following applies: in vivo. Type of data set: ADME, organism-based, Canis lupus familiaris.
The nature of data set [5]: Half life in dog at 0.2 mg/kg, iv and 0.4 mg/kg, po. Type of data set: ADME, organism-based, Canis lupus familiaris. The following applies: in vivo.
Data set [6] in a line: Bioavailability in rhesus monkey at 0.2 mg/kg, iv and 0.4 mg/kg, po. Type of data set: ADME, organism-based, Macaca mulatta. The following applies: in vivo.
Data set [7] can be described thus: Half life in rhesus monkey at 0.2 mg/kg, iv and 0.4 mg/kg, po. The class given is ADME, organism-based, Macaca mulatta. The following applies: in vivo.
Data set [8] has as its system Rattus norvegicus. Put plainly: Reduction in Sprague-Dawley rat body weight at 0.3 mg/kg, po after 14 days relative to control. Type of data set: functional. More on the design: scale not given: the % may be the effect or the level left. The gist of the method:
(§1)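 Diet-induced obese (DIO) rats were dosed orally once daily (qd) for 14 days at 0.3, 1 or 3 mg/kg. Body weight change is expressed as percent reduction relative to vehicle-treated animals.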

Data set [9] deals with Rattus norvegicus. As to the kind of experiment: Inhibition of CP-55940-induced decrease in body temperature in Sprague-Dawley rat at 3 mg/kg, iv. Also on record: dose 3 mg/kg. The class given is functional, organism-based.
Data set [10] concerns Rattus norvegicus. Put plainly: Reduction in Sprague-Dawley rat body weight at 1 mg/kg, po after 14 days relative to control. Type of data set: functional. Also on record: scale not given: the % may be the effect or the level left. Put shortly: as §1
Data set [11] has as its system Rattus norvegicus. Put plainly: Reduction in Sprague-Dawley rat body weight at 3 mg/kg, po after 14 days relative to control. Type of data set: functional. More on the design: scale not given: the % may be the effect or the level left. Put shortly:
as §1

The species entered for a further data set is Homo sapiens. As to the kind of experiment: Protein binding in human liver microsome. Type of data set: ADME. The following applies: microsomes. Put shortly: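 The tritiated compound was incubated with liver microsomes. Irreversible (covalent) binding of radioactivity to microsomal protein was measured after 1 h of incubation and expressed as pmol equiv/mg protein.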

The target of the next data set is Cannabinoid receptor 1 (Homo sapiens, UniProt P21554). Put plainly: biochemical. The class given is cell-based, CHO.
Cannabinoid receptor 1, sequence (P21554 whole entry): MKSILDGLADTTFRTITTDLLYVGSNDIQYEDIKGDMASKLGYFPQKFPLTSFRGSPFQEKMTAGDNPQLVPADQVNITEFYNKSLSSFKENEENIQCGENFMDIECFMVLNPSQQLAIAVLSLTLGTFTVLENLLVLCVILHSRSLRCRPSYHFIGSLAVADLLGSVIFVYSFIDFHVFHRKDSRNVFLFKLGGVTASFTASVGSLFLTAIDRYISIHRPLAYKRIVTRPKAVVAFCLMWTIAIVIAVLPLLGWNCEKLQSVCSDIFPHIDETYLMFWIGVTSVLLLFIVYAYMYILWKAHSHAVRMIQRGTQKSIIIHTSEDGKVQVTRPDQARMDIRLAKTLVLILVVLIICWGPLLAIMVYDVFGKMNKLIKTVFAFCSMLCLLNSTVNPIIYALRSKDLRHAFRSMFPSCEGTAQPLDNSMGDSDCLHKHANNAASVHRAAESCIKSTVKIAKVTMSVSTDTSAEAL
The target of the next data set is Cannabinoid receptor 2 (Homo sapiens, UniProt P34972). As to the kind of experiment: Inhibition of [3H]CP-55940 binding to human recombinant CB2 receptor in CHO cells. The class given is cell-based.
Cannabinoid receptor 2, sequence (P34972 whole entry): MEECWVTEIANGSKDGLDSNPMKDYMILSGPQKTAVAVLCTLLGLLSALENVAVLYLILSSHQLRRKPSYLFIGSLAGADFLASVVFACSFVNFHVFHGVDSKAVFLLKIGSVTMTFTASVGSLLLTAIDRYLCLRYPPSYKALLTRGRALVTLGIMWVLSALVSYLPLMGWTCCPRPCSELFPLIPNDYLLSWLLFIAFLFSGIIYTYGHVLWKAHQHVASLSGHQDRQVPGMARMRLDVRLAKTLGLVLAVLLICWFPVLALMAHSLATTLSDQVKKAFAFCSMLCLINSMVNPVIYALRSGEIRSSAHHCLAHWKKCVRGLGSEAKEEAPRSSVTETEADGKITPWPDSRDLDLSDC
Data set [12] concerns Rattus norvegicus. As to the kind of experiment: Reduction in food uptake in DIO Sprague-Dawley rat at 3 mg/kg, po. Type of data set: functional. More on the design: scale not given: the % may be the effect or the level left. Put shortly: (§2)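 Diet-induced obese rats were dosed orally. Overnight food intake was measured and reported as % change (mean ± error).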
For data set [13], the system named is Rattus norvegicus. As to the kind of experiment: Reduction in food uptake in DIO Sprague-Dawley rat at 10 mg/kg, po. Type of data set: functional. More on the design: scale not given: the % may be the effect or the level left. Put shortly:
as §2

Calls of active or inactive are those of the source.

For the compound `C[C@H](NC(=O)C(C)(C)Oc1ccc(C(F)(F)F)cn1)[C@@H](Cc1ccc(Cl)cc1)c1cccc(C#N)c1` [TARANABANT], the bioavailability is 74% in data set [1], 31% in data set [4] and 31% in data set [6]. The concentration at 1 h in [2] amounted to 110 nM; in [3], 180 nM. The half-life in data set [5] was 14 h; in data set [7], 3.6 h. Also, the Activity in the data set with Rattus norvegicus [8] amounted to 4%; in the data set with Rattus norvegicus [10], 5%; in the data set with Rattus norvegicus [11] it was 7%; in the data set listed under Homo sapiens it was 27 pmol/mg. The outcome with Rattus norvegicus [9] was Active.
`C[C@H](NC(=O)C(C)(C)Oc1ccc(Cl)cc1)[C@@H](Cc1ccc(C(F)(F)F)cc1)c1ccccc1` yielded an IC50 against Cannabinoid receptor 1 of 3.4 nM.
In the case of `C[C@H](NC(=O)C(C)(C)Oc1ccc(C(F)(F)F)cn1)[C@@H](Cc1ccc(Cl)cc1)c1ccccc1`, the Activity in the data set filed under Homo sapiens worked out at 88 pmol/mg.
With `C[C@H](NC(=O)C(C)(C)Oc1ccc(Cl)cc1)[C@@H](Cc1ccc(Cl)cc1)c1ccccc1F`, the figures for the IC50 against Cannabinoid receptor 1 and on Cannabinoid receptor 2 were 12 nM and 410 nM, respectively.
`C[C@H](NC(=O)C(C)(C)Oc1ccccn1)[C@@H](Cc1ccc(Cl)cc1)c1ccccc1`: the Activity in the data set filed under Homo sapiens was found to be 910 pmol/mg.
Still for that read-out and setting: under `C[C@H](NC(=O)C(C)(C)Oc1ccccc1)[C@@H](Cc1ccc(Cl)cc1)c1ccccc1` stands 3900 pmol/mg.
On Cannabinoid receptor 1, `C[C@H](NC(=O)C(C)(C)Oc1ccccc1Cl)[C@@H](Cc1ccc(Cl)cc1)c1ccccc1` returned an IC50 of 18 nM.
As for `C[C@H](NC(=O)C(C)(C)Oc1ccc(Cl)cc1)[C@@H](Cc1ccc(Cl)cc1)c1cccc(F)c1`, the IC50 at Cannabinoid receptor 1 was determined as 2.8 nM; at Cannabinoid receptor 2, 530 nM.
The compound `C[C@H](NC(=O)C(C)(C)Oc1ccc(Cl)cc1)[C@@H](Cc1ccccc1)c1ccccc1` gave an IC50 at Cannabinoid receptor 1 of 33 nM.
For the compound `C[C@H](NC(=O)C(C)(C)Oc1ccc(Cl)cc1)[C@@H](Cc1ccccc1Cl)c1ccccc1`, on Cannabinoid receptor 1, inhibition was half-maximal at 140 nM (IC50).
Take `C[C@@H](NC(=O)C(C)(C)Oc1ccc(Cl)cc1)[C@H](Cc1ccc(Cl)cc1)c1ccc(Cl)cc1`: the figures for the half-maximal inhibitory concentration (IC50) against Cannabinoid receptor 1 and at Cannabinoid receptor 2 were 13 nM and 600 nM, respectively.
On the same counts, the results for `C[C@@H](NC(=O)C(C)(C)Oc1ccc(Cl)cc1)[C@H](Cc1ccc(Cl)cc1)c1ccccc1` are 170 nM and 1700 nM.
Turning to `C[C@H](NC(=O)C(C)(C)Oc1ccncc1)[C@H](Cc1ccc(Cl)cc1)c1ccccc1`, the values for the IC50 against Cannabinoid receptor 1 and at Cannabinoid receptor 2 were 17 nM and 1200 nM, respectively.
For `C[C@H](NC(=O)C(C)(C)Oc1cccnc1)[C@@H](Cc1ccc(Cl)cc1)c1ccccc1`, at Cannabinoid receptor 1, the IC50 was found to be 19 nM.
In the data set filed under Homo sapiens, `C[C@H](NC(=O)C(C)(C)Oc1ccc(Cl)cn1)[C@@H](Cc1ccc(Cl)cc1)c1ccccc1` came in with an Activity of 300 pmol/mg.
Turning to `C[C@H](NC(=O)C(C)(C)Oc1ccc(Cl)cc1)[C@@H](Cc1ccc(Cl)cc1)c1ccc(F)cc1`, the IC50 at Cannabinoid receptor 1 is 90 nM.
Take `C[C@H](NC(=O)C(C)(C)Oc1cc(F)cc(F)c1)[C@@H](Cc1ccc(Cl)cc1)c1ccccc1`: in data set [1], the bioavailability came out at 19%. Also, the concentration at 1 h in [2] was determined as 270 nM; in [3], 350 nM. Besides, the results for the Activity in the data set on Rattus norvegicus [12], in the data set on Rattus norvegicus [13] and in the data set filed under Homo sapiens were 55%, 81% and 1700 pmol/mg, respectively.
In turn, `C[C@H](NC(=O)C(C)(C)Oc1ccc(Cl)cc1)[C@@H](Cc1ccc(F)cc1)c1ccccc1` had an IC50 against Cannabinoid receptor 1 of 14 nM.

One may read the bioavailability as dose-corrected exposure relative to a reference, in per cent. In general, half-life refers to the time needed for the level to fall by half in the phase considered. As a reminder, the IC50 is the concentration that inhibits the measured activity by half.
